According to PMC7857643 (ACS chemical biology, 2016):
Residue numbers refer to the chain shown, from its start. Several values for one entry are separate records, joined by “and”; a condition that tells them apart may be missing. Equal values may be shown once.

Experiments:
mTDP2 WT = molecular target: T1, mTDP2 WT (Mus musculus, UniProt Q9JJX7); assay: Recombinant TDP2 assay, mouse TDP2 wild type; type: biochemical
T1 sequence (Q9JJX7 1-370): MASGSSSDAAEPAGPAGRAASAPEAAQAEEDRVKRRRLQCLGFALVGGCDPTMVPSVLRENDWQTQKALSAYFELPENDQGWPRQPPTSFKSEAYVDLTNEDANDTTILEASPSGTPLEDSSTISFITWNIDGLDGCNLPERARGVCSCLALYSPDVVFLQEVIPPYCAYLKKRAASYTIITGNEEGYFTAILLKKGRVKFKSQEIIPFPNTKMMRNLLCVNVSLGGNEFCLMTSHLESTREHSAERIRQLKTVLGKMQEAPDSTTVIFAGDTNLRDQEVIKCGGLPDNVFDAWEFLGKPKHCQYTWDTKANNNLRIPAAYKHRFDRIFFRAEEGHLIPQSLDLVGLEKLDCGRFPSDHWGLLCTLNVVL

[1] = molecular target: T2, mTDP2 5M (Q278R, I281T, K282R, P318T, Y321C) (Mus musculus, UniProt Q9JJX7, I281T/K282R/P318T/Q278R/Y321C); assay: Recombinant TDP2 assay, mouse TDP2 5M mutant; type: biochemical
T2 sequence (Q9JJX7 1-370 Q278R/I281T/K282R/P318T/Y321C): T1 sequence (Q9JJX7 1-370) with Q278R, I281T, K282R, P318T, Y321C

[2] = molecular target: T3, mTDP2 8M (5M + E242G, S244A, R316G) (Mus musculus, UniProt Q9JJX7, E242G/I281T/K282R/P318T/Q278R/R316G/S244A/Y321C); assay: Recombinant TDP2 assay, mouse TDP2 8M mutant; type: biochemical; conditions: IC50 mTDP2 8M, mouse TDP2 with eight human mutations
T3 sequence (Q9JJX7 1-370 E242G/S244A/Q278R/I281T/K282R/R316G/P318T/Y321C): T1 sequence (Q9JJX7 1-370) with E242G, S244A, Q278R, I281T, K282R, R316G, P318T, Y321C

mTDP2 9M (8M + H323L) = molecular target: T4, mTDP2 9M (8M + H323L) (Mus musculus, UniProt Q9JJX7, E242G/H323L/I281T/K282R/P318T/Q278R/R316G/S244A/Y321C); assay: biochemical
T4 sequence (Q9JJX7 1-370 E242G/S244A/Q278R/I281T/K282R/R316G/P318T/Y321C/H323L): T1 sequence (Q9JJX7 1-370) with E242G, S244A, Q278R, I281T, K282R, R316G, P318T, Y321C, H323L

recombinant human TDP2 = molecular target: T5, recombinant human TDP2 (Homo sapiens, UniProt O95551); assay: Kinetics experiments; type: biochemical
T5 sequence (O95551 1-362): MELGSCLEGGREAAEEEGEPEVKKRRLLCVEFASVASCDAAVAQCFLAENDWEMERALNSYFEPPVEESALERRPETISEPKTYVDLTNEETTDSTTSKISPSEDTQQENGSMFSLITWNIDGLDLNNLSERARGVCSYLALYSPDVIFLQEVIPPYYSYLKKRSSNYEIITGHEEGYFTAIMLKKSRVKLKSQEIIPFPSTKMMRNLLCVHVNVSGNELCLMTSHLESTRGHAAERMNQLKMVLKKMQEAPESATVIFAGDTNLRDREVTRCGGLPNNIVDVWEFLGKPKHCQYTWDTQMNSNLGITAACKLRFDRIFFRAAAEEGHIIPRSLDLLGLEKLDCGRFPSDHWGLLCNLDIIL
In short: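 Recombinant TDP2 at 10 pM was incubated at RT with 5, 10, 20 or 800 nM unlabeled TY19 substrate, spiked with 1 nM 32P-labeled TY19, with 0, 30, 50 or 150 nM test compound. Time-course reactions were resolved on 16% denaturing PAGE. Initial velocities from linear fits went into a Lineweaver–Burk plot.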

zebrafish TDP2 (zTDP2) = assay: Recombinant TDP2 assay, zebrafish TDP2; type: biochemical, D. rerio; conditions: full-length zebrafish TDP2
C. elegans TDP2 (cTDP2) = assay: Recombinant TDP2 assay, C. elegans TDP2; type: biochemical; conditions: full-length C. elegans TDP2
[3] = molecular target: T6, human cellular TDP2 in HT29 whole cell extracts (Homo sapiens, UniProt O95551); assay: TDP2 assay with whole cell extracts from HT29 cells; type: biochemical; conditions: Supporting Information Figure 1
T6 sequence (O95551 1-362): T5 sequence (O95551 1-362)
In short: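 1 × 10^7 human cells were lysed 15 min on ice and spun at 12,000g for 10 min; protein was measured and extracts were stored at −80 °C. Extract at 10–20 μg/mL (30–40% cleavage) was incubated with 1 nM 32P-labeled 5′-phosphotyrosyl 18-mer DNA and test compound for 15 min at RT in pH 7.5 Tris/KCl/MgCl2 buffer. Products were run on 16% denaturing PAGE and quantified by densitometry.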

[4] = molecular target: native endogenous avian TDP2 in DT40 whole cell extracts (Gallus gallus, UniProt F1NW29); assay: TDP2 assay with DT40 whole cell extracts; type: biochemical, chicken; conditions: Supporting Information Figure 1
native endogenous avian TDP2 in DT40 whole cell extracts, sequence (F1NW29 whole entry): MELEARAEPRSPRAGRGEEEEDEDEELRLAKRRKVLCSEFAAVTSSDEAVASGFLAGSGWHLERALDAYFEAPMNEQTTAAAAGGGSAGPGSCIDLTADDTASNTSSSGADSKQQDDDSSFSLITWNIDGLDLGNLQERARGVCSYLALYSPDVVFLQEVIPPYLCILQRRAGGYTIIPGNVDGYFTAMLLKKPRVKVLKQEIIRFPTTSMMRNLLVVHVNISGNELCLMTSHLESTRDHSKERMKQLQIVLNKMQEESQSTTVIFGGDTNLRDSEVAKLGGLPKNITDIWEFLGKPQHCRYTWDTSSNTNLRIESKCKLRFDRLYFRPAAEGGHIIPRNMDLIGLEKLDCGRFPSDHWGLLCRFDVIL

[5] = test system: DU145 prostate cancer cells; assay: Cell viability / drug combination with etoposide in DU145 cells; type: cell-based, human
[6] = test system: DT40 avian lymphoblastoid cells; assay: Drug combination with etoposide in DT40 cells; type: cell-based, chicken
[7] = test system: TK6 human lymphoblastoid cells (TK6 WT); assay: Drug combination with etoposide in TK6 cells; type: cell-based; conditions: increasing concentrations of ETP
In short: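 TK6 wild-type lymphoblastoid cells seeded at 10,000 cells/well and exposed continuously to the test compound combined with increasing etoposide concentrations for 72 h, in triplicate. ATPlite luminescence read at 72 h after 5 min incubation. Viability was expressed as a percentage of the ATP level in untreated cells.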

TK6 TDP2 KO cells = assay: Drug combination with etoposide in TK6 TDP2 KO cells; type: cell-based, human
DT40 hTDP2 cells = assay: Drug combination in TDP2 knockout DT40 cells complemented with human TDP2; type: cell-based, chicken
In short: (§1)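 DT40 cells (TDP2-knockout, with or without human TDP2 complementation) seeded at 200 cells/well and exposed continuously to the test compound plus etoposide (or camptothecin) across concentration ranges for 72 h, in triplicate. Viability read at 72 h by ATPlite luminescence after 5 min. Viability was the ATP level of treated cells over untreated cells × 100.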

DT40 TDP2 KO cells = assay: Drug combination with etoposide in DT40 TDP2 KO cells; type: cell-based, chicken
In short: as §1

[8] = molecular target: T7, recombinant human TDP2 (REC hTDP2) (Homo sapiens, UniProt O95551); assay: Recombinant TDP2 assay; type: biochemical
T7 sequence (O95551 1-362): T5 sequence (O95551 1-362)

N#Cc1ccc2cc3c(=O)[nH]c(=O)nc-3n(-c3cccc(-c4nnn[nH]4)c3)c2c1 [Compound 1, 2,4-Dioxo-10-[3-(1H-tetrazol-5-yl)phenyl]pyrimido[4,5-b]-quinoline-8-carbonitrile]
IC50 (mTDP2 WT): > 111000 nM
IC50 [1]: 1200 ± 100 nM
IC50 [2]: 710 nM and 580 nM
IC50 (mTDP2 9M (8M + H323L)): 29 ± 10 nM
kcat (recombinant human TDP2; 30 nM of 1): 2.75 s⁻¹
kcat (recombinant human TDP2; 50 nM of 1): 2.71 s⁻¹
kcat (recombinant human TDP2; 150 nM of 1): 3.03 s⁻¹
mode of inhibition of hTDP2 (recombinant human TDP2; Lineweaver double-reciprocal plot): competitive inhibitor
resistance of zTDP2 to the drug (zebrafish TDP2 (zTDP2)): at least 3 orders of magnitude
resistance of cTDP2 to the drug (C. elegans TDP2 (cTDP2)): at least 3 orders of magnitude
activity against human cellular TDP2 in HT29 whole cell extracts [3]: confirmed
activity against native endogenous avian TDP2 in DT40 whole cell extracts [4]: active
synergy with ETP [5]: synergistic effect
combination effect with ETP ([5]; 5 μM ETP): supra-additive effect
cells killed in combination with ETP ([5]; 1 in combination with 1 μM of ETP): over 90%
cytotoxicity by itself ([5]; up to 50 μM, 72 h): not cytotoxic
synergy with ETP [6]: showed synergy
combination effect with ETP [7]: supra-additive effect
synergy with ETP (TK6 TDP2 KO cells): synergy was not observed
synergy with camptothecin (DT40 hTDP2 cells; ETP replaced by camptothecin, Supporting Information Figure 4): not observed
synergy with ETP (DT40 hTDP2 cells; increasing concentrations of ETP): synergistic effect
synergy with ETP (DT40 TDP2 KO cells): synergy was greatly reduced

N#Cc1ccc2cc3c(=O)[nH]c(=O)nc-3n(-c3ccccc3)c2c1 [Compound 3, 2,4-Dioxo-10-phenyl-pyrimido[4,5-b]quinoline-8-carbonitrile]
synergy with ETP [5]: synergistic effect

O=c1nc2n(-c3ccc(O)cc3)c3cc(Cl)ccc3cc-2c(=O)[nH]1 [Compound 4, 8-Chloro-10-(4-hydroxyphenyl)pyrimido[4,5-b]quinoline-2,4-dione]
decrease of potency against hTDP2 ([8]; 4 relative to 2 (cyano replaced by chloro)): 27 fold

O=c1nc2n(-c3ccccc3)c3ccccc3cc-2c(=O)[nH]1 [Compound 5, 10-Phenylpyrimido[4,5-b]quinoline-2,4(3H,10H)-dione]
additional loss of potency against hTDP2 ([8]; 5 relative to 4 (chloro removed)): 18 fold

COc1cc([C@@H]2c3cc4c(cc3[C@@H](O[C@@H]3O[C@@H]5CO[C@@H](C)O[C@H]5[C@H](O)[C@H]3O)[C@H]3COC(=O)[C@H]23)OCO4)cc(OC)c1O [ETP, etoposide, reference compound]
cells killed by ETP by itself ([5]; 1 μM ETP alone): around 50%
